Rows were chosen to be rich in hits. Some 3.7% of all compounds tested hit in one or more screens of this group.
m-calpain inh = inhibitors of pig calpain II; purified calpain II, fluorogenic peptide substrate, 30 min; inhibition, % at 16 µM; actives 0.37% (n = 220,000); AID 1236;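 active = inhibition above about 50%, limit read from the data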
Mdm2 ligase inh = blocks human Mdm2 ubiquitin ligase activity; Q00987; signal enhancement, % at 5 µM; cell-based MDM2 ubiquitination luciferase reporter, 2 h; 0 = plate control, 100 = twice control, blank-subtracted; actives 0.11% (n = 210,000);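 active = signal enhancement of 30% or more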;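 note: luminescence tracks abundance of the self-degrading MDM2-luciferase fusion protein; higher signal means inhibition of MDM2 E3 ligase activity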
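Assay system: stable mammalian line carrying autodegrading MDM2–luciferase fusion reporter; amount: 2000 cells seeded into each well; buffer or medium: DMEM; benchmarks: plate control and blank wells; signal: luciferase luminescence; timing: 2 h compound exposure at 37 °C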
KCC2 mod = modulates chloride dependent transport by human KCC2. Q9H2X9. KCC2 cells, thallium flux FluoZin-2 fluorescence. B-score of Tl+ flux slope (higher = more flux/activation; lower = inhibition) at 10 µM. actives 2.2% (n = 190,000). AID 1456;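 active = thallium flux slope and its plate-corrected score both differing from the plate sample mean at a set confidence after two filtering rounds, in either direction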;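 note: slope of fluorescence scaled to starting intensity during 10 to 20 s after thallium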
Arbovirus anti = arbovirus infection inhibition. AID 1251. inhibition, % at 10 µM. actives 0.37% (n = 200,000). arbovirus infection cell-based antiviral screen; in the data active = inhibition above about 30%
ROMK mod = human ROMK K+ channel modulation, primary screen | Tet-inducible ROMK, thallium flux fluorescence; actives lie on both sides | B-score at 10 µM | actives 2% (n = 130,000);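 active = signal ratio slope over the read window, or its plate-corrected B-score, at least 3 SD from the plate mean, either direction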;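 note: B-score of the F/F0 ratio slope over 7 to 12 s after thallium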
Target sequence (P48048 whole entry, looked up): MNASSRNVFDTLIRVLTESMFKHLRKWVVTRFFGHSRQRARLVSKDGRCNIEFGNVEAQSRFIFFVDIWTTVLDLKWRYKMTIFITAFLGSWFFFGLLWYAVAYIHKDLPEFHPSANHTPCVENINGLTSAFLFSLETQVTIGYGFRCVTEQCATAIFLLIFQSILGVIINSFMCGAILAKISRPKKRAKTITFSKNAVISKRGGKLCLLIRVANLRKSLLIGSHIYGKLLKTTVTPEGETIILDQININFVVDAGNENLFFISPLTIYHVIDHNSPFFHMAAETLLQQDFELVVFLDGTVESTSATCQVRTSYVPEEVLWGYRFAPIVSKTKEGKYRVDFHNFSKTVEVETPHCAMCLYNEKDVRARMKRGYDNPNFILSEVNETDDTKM
PKD1 kinase inh = inhibitors of human PKD1 kinase | Q15139 | PKD1 kinase fluorescence polarization assay | inhibition, % (test concentration not listed) | actives 0.056% (n = 200,000); in the data active = inhibition above about 50%
An asterisk follows results filed as active; i = inactive; · = not tested or not shown.

SMILES	m-calpain inh	Mdm2 ligase inh	KCC2 mod	Arbovirus anti	ROMK mod	PKD1 kinase inh
CCN1C(=O)C(=C/C=C/c2ccco2)C(=O)N(CC)C1=S	-59.5	47.0*	-0.352	0.3	·	-4.4
CC(C)N1C(=O)/C(=C/C=C/c2ccco2)C(=O)N(Cc2ccco2)C1=O	-23.4	13.3	0.945	3.0	·	1.5
O=C1NC(=O)N(c2ccc3c(c2)OCO3)C(=O)/C1=C/c1ccc(N2CCCCC2)o1	17.3	6.7	·	4.9	-3.64*	-13.6
Cc1ccc(C(=O)O)cc1N=Nc1c(O)[nH]c(=O)[nH]c1=O	7.9	-8.6	-0.693	4.9	0.495	2.9
Cc1[nH]c2ccccc2c1C1=CCNCC1	27.7	-6.9	0.398	46.0*	·	0.7
O=C(N/N=C/c1c(O)n(CCc2ccccc2)c(=O)[nH]c1=O)c1ccncc1	1.7	-10.3	-0.295	31.8*	·	1.3
Cc1ccc(CC2C(=O)N(C)C(=O)N(C)C2=O)s1	1.2	-13.7	0.356	81.5*	·	-3.5
CN1C(=O)C(=Cc2ccc(N3CCCCC3)o2)C(=O)N(C)C1=S	-37.5	-3.4	·	-0.3	-4.87*	-22.2
COc1ccc(CCNCc2ccc(F)cc2)cc1OC	3.2	-10.9	0.206	-2.8	-0.426	-3.1
CCN(CC)c1ccc(N=Cc2c(O)n(-c3ccccc3)c(=O)[nH]c2=O)cc1	-13.4	-0.7	-0.923	·	-0.28	·
Cn1c(=O)cc(SCC(=O)N2CCC3(CC2)OCCO3)c2ccc(Cl)cc21	-4.9	-5.5	0.192	-0.5	·	-3.8
COc1ccc([N+](=O)[O-])cc1N=Cc1c(O)n(CCc2ccccc2)c(=O)n(C(C)C)c1=O	10.4	-4.3	-0.482	-0.1	-0.375	2.3
COc1ccc(Cn2c(O)c(/C=N/NC(=O)c3ccccc3O)c(=O)[nH]c2=O)cc1	-194.4	9.7	-0.216	28.4	1.56	-3.9
Cn1c(=O)cc(OCC(=O)N2CCN(Cc3ccc4c(c3)OCO4)CC2)c2ccccc21	6.2	-11.1	0.217	1.0	·	-3.1
O=C1NC(=O)N(c2ccc(Cl)cc2)C(=O)/C1=C/c1coc2ccc(O)cc2c1=O	21.1	-13.9	-4.57*	·	-8.04*	·
c1ccc2c(CNC3CCCCC3)c[nH]c2c1	-27.4	-17.6	-5.12*	-45.0	-0.966	-3.3
O=C(N/N=C/c1c(O)n(Cc2ccc(F)cc2)c(=O)[nH]c1=O)c1ccccc1O	-191.4	-11.6	-0.558	54.9*	·	2.3
O=C(N/N=C/c1c(O)n(Cc2ccccc2)c(=O)[nH]c1=O)c1ccccc1O	-162.8	·	-2.35	58.2*	1.59	16.0
CCOC(=O)c1nc2ccccc2c(=O)n1-c1cccc(C)c1	18.3	-12.9	1.45	1.1	1.06*	-11.5
CCCCCSc1cc(OC)c(CCNC)cc1OC	4.7	-10.2	1.33	-28.3	-3.57*	-11.8
O=C1C=Cc2ccccc2C1=O	60.2*	·	-0.472	-5.3	·	-7.8
CC1CN2c3ccc([N+](=O)[O-])cc3CC3(C(=O)N(C)C(=O)N(C)C3=O)C2C(C)O1 (configuration not stated)	-17.5	-12.8	0.337	·	·	·
Oc1c(Br)cc(Br)cc1Oc1ccc(Br)cc1Br	3.5	·	5.96*	-37.4	0.533	1.1
CCOC(=O)C1=C(NC(=S)NC(=O)c2ccccc2)c2ccccc2CC12CCCC2	36.2	-11.8	3.25	22.5	-0.192	-4.5
O=C(N/N=C/c1c(O)n(CCc2ccc(F)cc2)c(=O)[nH]c1=O)c1ccncc1	-55.9	-25.5	0.35	14.8	-0.0549	0.1
SMILES	m-calpain inh	Mdm2 ligase inh	KCC2 mod	Arbovirus anti	ROMK mod	PKD1 kinase inh
CC(=O)OC(C)(C)/C=C/C(=O)[C@](C)(O)[C@H]1[C@H](O)C[C@@]2(C)[C@@H]3CC=C4[C@H](C[C@H](O)C(=O)C4(C)C)[C@]3(C)C(=O)C[C@]12C	-21.4	·	1.31	-37.0	4.65*	0.8
CC(C)CCn1c(=O)c(C(=O)Nc2ccccc2S(N)(=O)=O)c(O)c2ccccc21	-58.9	-13.7	6.61*	-9.8	·	-5.5
COc1ccc(CCn2c(O)c(C=NCCCO)c(=O)[nH]c2=O)cc1OC	-27.7	-16.3	0.011	-5.5	0.449	0.1
COc1ccc(Cn2c(O)c(C=NCCN3CCOCC3)c(=O)[nH]c2=O)cc1	4.4	-27.2	9.08*	1.9	0.078	-2.5
C/C1=C\[C@@H](C)C/C=C/[C@H]2[C@@H]3O[C@]3(C)[C@@H](C)[C@H]3[C@H](Cc4c[nH]c5ccccc45)NC(=O)[C@]32C(=O)/C=C/C(=O)[C@@H]1O	10.9	33.4*	0.435	-19.1	·	11.7
Clc1cccc(C2NCc3ccccc3-n3cccc32)c1 (configuration not stated)	37.6	8.7	-1.31	·	·	·
CCN1CCN(Cc2ccc(OC(F)(F)F)cc2)CC1	9.0	-3.1	-1.88	-2.8	·	0.4
